Assays:
[1] = target: Muscarinic acetylcholine receptor M3 (Homo sapiens) (UniProt P20309); assay: Positive allosteric modulation of recombinant human muscarinic acetylcholine receptor M3 expressed in CHOK1 cells assessed as increase in carbachol-induced intracellular calcium flux at 10 uM preincubated for 5 mins followed by carbachol addition by Fluo4-AM dye based FLIPR assay relative to carbachol; assay type: functional, cell-based; settings: CHO-K1
How it was run: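 CHO-K1 cells stably expressing human or rat M1–M5; M2 and M4 lines also co-express human Gα16. Cells loaded with 3.1 μM Fluo-4 AM in HBSS/20 mM HEPES pH 7.5/BSA/2.5 mM probenecid for ~2 h at room temperature. Test substance at 10 μM final, then carbachol (0.0024 nM–100 μM) ~5 min later; Ca2+ read by FLIPR Tetra. Fold shift = carbachol EC50 without / with test substance, from logistic fits.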

Thrombopoietin receptor = target: T1, Thrombopoietin receptor (Homo sapiens, UniProt P40238); assay: Agonist activity at recombinant human c-Mpl receptor transfected in BA/F3 cells assessed as increase in cell proliferation by cell counting analysis; assay type: cell-based; settings: baf3
T1 sequence (P40238 whole entry): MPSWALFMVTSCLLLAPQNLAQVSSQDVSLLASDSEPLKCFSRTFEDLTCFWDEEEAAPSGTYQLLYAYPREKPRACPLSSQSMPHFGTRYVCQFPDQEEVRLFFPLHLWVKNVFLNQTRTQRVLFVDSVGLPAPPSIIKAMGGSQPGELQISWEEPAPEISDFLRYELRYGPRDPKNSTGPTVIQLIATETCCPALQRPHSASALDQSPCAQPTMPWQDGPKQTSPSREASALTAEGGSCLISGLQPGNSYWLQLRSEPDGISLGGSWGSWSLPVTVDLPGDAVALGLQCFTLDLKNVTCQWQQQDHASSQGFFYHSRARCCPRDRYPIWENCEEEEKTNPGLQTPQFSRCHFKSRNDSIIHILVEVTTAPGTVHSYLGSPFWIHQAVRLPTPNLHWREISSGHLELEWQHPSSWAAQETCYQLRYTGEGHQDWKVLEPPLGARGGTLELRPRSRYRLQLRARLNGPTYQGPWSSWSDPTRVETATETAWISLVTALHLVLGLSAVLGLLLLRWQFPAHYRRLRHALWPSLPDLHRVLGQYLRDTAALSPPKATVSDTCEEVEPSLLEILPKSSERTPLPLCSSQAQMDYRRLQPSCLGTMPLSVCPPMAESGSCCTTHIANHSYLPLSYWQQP
How it was run: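 Ba/F3 cells stably transfected with human c-Mpl by electroporation with blasticidin selection. 1×10^4 cells/well in RPMI-1640 with 10% FBS, with test substance (100 nM to 10 μM final), overnight at 37°C in 5% CO2. Cell Counting Kit added for about 5 h, then A450 read. Scale: untreated wells 0%, reference c-Mpl agonist at 1 μM 100%. EC30 from logistic regression.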

Chain of Muscarinic acetylcholine receptor M3 (Homo sapiens) (P20309 whole entry, looked up): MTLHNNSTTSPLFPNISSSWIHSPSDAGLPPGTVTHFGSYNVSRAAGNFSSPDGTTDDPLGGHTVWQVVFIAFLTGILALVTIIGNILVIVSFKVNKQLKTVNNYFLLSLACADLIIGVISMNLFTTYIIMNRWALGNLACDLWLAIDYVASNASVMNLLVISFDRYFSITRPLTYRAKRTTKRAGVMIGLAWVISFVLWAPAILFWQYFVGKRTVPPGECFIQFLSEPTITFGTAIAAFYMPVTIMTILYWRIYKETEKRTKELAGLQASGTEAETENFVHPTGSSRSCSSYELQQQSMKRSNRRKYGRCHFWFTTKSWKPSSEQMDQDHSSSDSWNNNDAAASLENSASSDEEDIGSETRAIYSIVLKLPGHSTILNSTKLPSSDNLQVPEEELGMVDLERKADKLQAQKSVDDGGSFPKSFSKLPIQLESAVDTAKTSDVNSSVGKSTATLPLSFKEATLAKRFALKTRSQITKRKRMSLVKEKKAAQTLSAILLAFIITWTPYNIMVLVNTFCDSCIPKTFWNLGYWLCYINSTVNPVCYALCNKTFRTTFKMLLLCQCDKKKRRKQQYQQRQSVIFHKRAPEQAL

Row | Structure (SMILES) | fold change (FC) [1] | EC30 (Thrombopoietin receptor) [µM]
1 | COc1ccc(-c2nc(NC(=O)c3ccc(OCC(=O)O)cc3)sc2CN2CCCC(C)(C)C2)cc1C(F)(F)F | 204 | –
2 | COc1ccc(-c2nc(NC(=O)c3ccc(O)cc3)sc2CN2CCCC(C)(C)C2)cc1C(F)(F)F | 8.9 | –
3 | C[C@@H]1CCCN1Cc1sc(NC(=O)c2cnc(N3CCC(C(=O)O)CC3)c(F)c2)nc1-c1cc(Cl)cs1.Cl.Cl | 132 | 0.0032
4 | COc1ccc(-c2nc(NC(=O)c3cnc(N(C)CC(=O)O)cn3)sc2CN2CCCC(C)(C)C2)cc1C(F)(F)F | 137 | –
5 | COc1ccc(-c2nc(NC(=O)c3cnc(C(=O)O)cn3)sc2CN2CCCC(C)(C)C2)cc1C(F)(F)F | 39 | –
6 | COc1ccc(-c2nc(NC(=O)c3cnc(NCC(=O)O)cn3)sc2CN2CCCC(C)(C)C2)cc1C(F)(F)F | 162 | –
7 | C[C@@H]1CCCN1Cc1sc(NC(=O)c2cnc(N3CCC(C(=O)O)CC3)nc2)nc1-c1cc(Cl)cs1 | 65 | –
8 | C[C@@H]1CCCN1Cc1sc(NC(=O)C2CCN(c3ccc(C(=O)O)cn3)CC2)nc1-c1cc(Cl)cs1 (racemic) | 2.8 | –
9 | COc1ccc(-c2nc(NC(=O)c3cnc(OCC(=O)O)cn3)sc2CN2CCCC(C)(C)C2)cc1C(F)(F)F | 175 | –

Continued, in another order:

Row | fold change (FC) [1] | Structure (SMILES) | EC30 (Thrombopoietin receptor) [µM]
10 | 128 | CCC[C@@H]1CCCN1Cc1sc(NC(=O)c2cnc(N3CCC(C(=O)O)CC3)cn2)nc1-c1ccc(OC)c(C(F)(F)F)c1.Cl.Cl | > 10
11 | 25 | COc1ccc(-c2nc(NC(=O)c3cnc(N4CCC(C(=O)O)CC4)cn3)sc2CN2CCC[C@@H]2C)cc1C(F)(F)F.Cl.Cl | > 10
12 | 84 | COCCN(Cc1sc(NC(=O)c2cnc(N3CCC(C(=O)O)CC3)cn2)nc1-c1ccc(OC)c(C(F)(F)F)c1)CC(C)C.Cl.Cl | > 10
13 | 186 | C[C@@H]1CCCN1Cc1sc(NC(=O)c2cnc(N3CCC(C(=O)O)CC3)cn2)nc1-c1cc(Cl)cs1.Cl.Cl | 0.35
14 | 118 | C[C@@H]1CCCN1Cc1sc(NC(=O)c2cnc(N3CCC(C(=O)O)CC3)cn2)nc1-c1ccc(Cl)c(C(F)(F)F)c1.Cl.Cl | 1.72
15 | 168 | C[C@@H]1CCCN1Cc1sc(NC(=O)c2cnc(N3CCC(C(=O)O)CC3)cn2)nc1-c1cc(Cl)cc(C(F)(F)F)c1.Cl.Cl | 0.15
16 | 238 | COc1ccc(-c2nc(NC(=O)c3cnc(N4CCC(C(=O)O)CC4)cn3)sc2CN2CCCC(C)(C)C2)cc1C(F)(F)F.Cl.Cl | > 10
17 | 73 | COc1ccc(-c2nc(NC(=O)c3cnc(N4CCC(C(=O)O)CC4)cn3)sc2CN2CCC[C@H]2C)cc1C(F)(F)F.Cl.Cl | > 10
18 | 94 | COc1ccc(-c2nc(NC(=O)c3cnc(N4CCC(C(=O)O)CC4)cn3)sc2CN2CCCC[C@H]2C)cc1C(F)(F)F.Cl.Cl | > 10
19 | 72 | COC[C@@H]1CCCN1Cc1sc(NC(=O)c2cnc(N3CCC(C(=O)O)CC3)cn2)nc1-c1ccc(OC)c(C(F)(F)F)c1.Cl.Cl | > 10
